Source: PubChem (several laboratories)
Shown are actives, neighbours in structure and some others; about 4.8% of the full set was active somewhere.
PAFAH1B3 inh – blocks human PAF acetylhydrolase 1B catalytic subunit 3; Q15102; recombinant PAFAH1B3, FP-rhodamine probe, fluorescence polarization; inhibition, % at 3.39 µM; 340,000 compounds, 0.28% hits; AID 492972;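 active = inhibition above the screen-wide average of all tested compounds plus 3 SD, cut at about 25% in these data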;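 note: 0% = enzyme with DMSO only and 100% = wells lacking PAFAH1B3 protein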
UCH37 DUB inh – inhibitors of human deubiquitinating enzyme UCH37 | purified proteasome/UCH37, Ub-AMC cleavage fluorescence | 330,000 compounds, 0.33% hits | Q9Y5K5 | inhibition, % (test concentration not listed);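 active = mean inhibition over replicate wells above about 20%, limit read from the data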;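 note: 0% = compound-free wells with enzyme and 100% = wells lacking proteasome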
Target sequence (Q9Y5K5 whole entry, looked up): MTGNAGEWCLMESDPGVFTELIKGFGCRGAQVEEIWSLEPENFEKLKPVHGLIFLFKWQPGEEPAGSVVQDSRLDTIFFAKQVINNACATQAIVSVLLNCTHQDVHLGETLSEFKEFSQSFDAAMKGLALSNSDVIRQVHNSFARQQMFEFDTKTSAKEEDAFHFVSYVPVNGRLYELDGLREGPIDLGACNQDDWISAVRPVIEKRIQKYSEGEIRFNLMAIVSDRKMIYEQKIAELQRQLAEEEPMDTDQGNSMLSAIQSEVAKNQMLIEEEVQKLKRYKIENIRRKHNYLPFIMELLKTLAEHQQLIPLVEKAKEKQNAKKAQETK
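Signal – fluorescence, ex 355 nm, em 460 nm · System – Proteasome-bound UCH37 · Input – 0.15 nM proteasome as dispensed · Timing – 30 min preincubation with enzyme, 25 min cleavage at room temperature · Read-out basis – percent inhibition of cleavage signal versus uninhibited and no-proteasome wells · Medium – Tris-HCl pH 7.4 with ATP-MgCl2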
pPAFAH FP inh – inhibitors of human plasma PAF acetylhydrolase (pPAFAH) | Q13093 | recombinant pPAFAH, FP-rhodamine probe fluorescence polarization | inhibition, % at 3.39 µM | 330,000 compounds, 1.5% hits | AID 463082;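 active = inhibition above the mean inhibition across the screen plus 3 SD, cut at about 25% in these data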;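 note: inhibitors block binding of the rhodamine activity-based probe so polarization drops; 0% = enzyme with DMSO and 100% = wells lacking pPAFAH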
PAFAH2 inh – inhibitors of human PAFAH2 | Q99487 | recombinant PAFAH2, FP-rhodamine activity probe, fluorescence polarization | inhibition, % at 3.39 µM | 340,000 compounds, 0.99% hits;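 active = inhibition above the mean over all tested compounds plus 3 SD, cut at about 30% in these data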;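 note: inhibitors block probe labeling of enzyme so polarization drops; 0% = enzyme with DMSO and 100% = wells lacking PAFAH2 protein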
PAFAH1B2 inh – PAFAH1B2 (human) inhibition; 340,000 compounds, 1.2% hits; inhibition, % at 3.39 µM; P68402; recombinant PAFAH1B2, FP-rhodamine activity probe, fluorescence polarization; AID 492953;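 active = inhibition above the mean of all tested compounds plus 3 SD, cut at about 24% in these data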;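 note: 0% = enzyme with DMSO and 100% = wells lacking PAFAH1B2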
Target sequence (P68402 whole entry, looked up): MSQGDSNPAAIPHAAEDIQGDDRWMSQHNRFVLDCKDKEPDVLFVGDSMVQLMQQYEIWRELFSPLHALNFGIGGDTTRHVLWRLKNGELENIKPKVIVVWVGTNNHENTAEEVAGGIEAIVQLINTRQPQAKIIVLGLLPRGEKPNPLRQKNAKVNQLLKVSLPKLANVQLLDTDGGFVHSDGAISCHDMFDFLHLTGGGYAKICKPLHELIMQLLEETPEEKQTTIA
GRIN3A LBD mod – modulates the human NR3A ligand-binding domain | NR3A LBD differential scanning fluorimetry, Tm shift; 0% = protein alone, 100% = glycine-bound protein | Tm shift relative to glycine control, % at 25 µM | 340,000 compounds, 2.5% hits | AID 1259313;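 active = melting temperature shift of at least 10% of the positive control shift, at one fixed dose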
The depositor's hits bear a star; . = no result shown.

SMILES	PAFAH1B3 inh	UCH37 DUB inh	pPAFAH FP inh	PAFAH2 inh	PAFAH1B2 inh	GRIN3A LBD mod
O=C1CC(c2ccc(Cl)cc2)CC(=O)C1CS(=O)(=O)c1ccccc1 (stereo not given)	7	0	-1	-2	6	-7
Cc1ccc(NC(=O)Cn2nnc(C(=O)NCc3ccccc3)c2N)cc1C	-2	6	3	-3	4	26*
CCn1ncc(C=NNC(=O)COc2cc(C)cc(C)c2)c1C	.	0	.	.	.	.
O=C(CSc1nc2sc3c(c2c(=O)n1-c1ccccc1)CCCC3)NN=Cc1ccccc1C(=O)O	.	-67	.	.	.	.
O=C(CNC(=O)C(c1ccccc1)c1ccccc1)NN=Cc1ccc(O)cc1O	.	-2	.	.	.	.
Cc1cc(SCC(=O)N/N=C/c2ccc(O)c(O)c2)nc2ccccc12	15	.	27*	32*	-2	6
CC(C)(C)OC(=O)NCc1ccc(NC(=O)c2nc[nH]c2C(=O)NCCN(CCNC(=O)c2[nH]cnc2C(=O)Nc2ccc(CNC(=O)OC(C)(C)C)cc2)CCNC(=O)c2[nH]cnc2C(=O)Nc2ccc(CNC(=O)OC(C)(C)C)cc2)cc1	-167	-4	-2	-182	-97	11*
CN(C)S(=O)(=O)c1cccc(NC(=S)NN=Cc2cccc(O)c2)c1	.	1	.	.	.	.
COc1ccc(NC(=O)C2CCCO2)cc1 (stereo not given)	8	2	0	-3	1	-2
CC(C)(C)c1ccc(-c2nnc(SC3CCOC3=O)n2Cc2ccccc2)cc1 (stereo not given)	1	6	11	6	2	13*
COc1ccc2[nH]c(=O)c(CN(Cc3ccco3)C(=O)c3ccccc3)cc2c1	5	-20	2	2	2	-4
O=C(CSc1nnnn1-c1ccccc1)Nc1ncc(Cc2ccccc2Cl)s1	4	0	-2	-2	7	1
CC1(C)CC(C(CC(=O)O)c2ccccc2)CCO1 (stereo not given)	-6	2	-2	-5	5	-1
CC(C)CCNC(=O)Cc1c(C(=O)O)[nH]c2ccc(Cl)cc12	7	4	5	7	50*	-12
COc1cc(C(C)=O)ccc1COc1ccc(C(=O)OCC(=O)NC2CCS(=O)(=O)C2)cc1OC (stereo not given)	3	5	2	11	6	2
CSc1ccc(/C=N/NC(=O)c2cc(O)cc(O)c2)cc1	-2	.	4	-7	-6	13*
O=C(/C=C/c1ccc2c(c1)OCO2)Nc1nc2ccccc2s1	-6	.	-5	-13	-4	14*
Cc1ccc(CON=CC2=C(Cl)c3ccccc3CC2)cc1	.	3	.	.	.	.
O=C(COc1ccccc1/C=C1\SC(=S)NC1=O)Nc1ccc(F)cc1	6	7	-3	-9	-4	14*
Cc1ncc(CO)c(/C=N/NC(=S)Nc2cccc(Cl)c2)c1O	12	.	14	28	11	27*
CC(=O)c1cc(O)c2ccccc2c1O	19	2	26*	20	11	0
CCCC(=O)OCCNc1cc(Sc2nccn2C)c2nonc2c1[N+](=O)[O-]	7	6	4	-9	-1	-3
Clc1ccc(-n2cccc2C=Nn2cnnc2)cc1	.	7	.	.	.	.
O=[N+]([O-])c1ccc2c(c1)N([O-])C1(CCCCC1)[N+]2=O	.	52*	.	.	.	-2
Nc1ncnc2c1C1(CCCCC1)Cc1ccccc1-2	5	-5	5	3	20	-10
SMILES	PAFAH1B3 inh	UCH37 DUB inh	pPAFAH FP inh	PAFAH2 inh	PAFAH1B2 inh	GRIN3A LBD mod
COc1c(Cl)cc(Cl)cc1C(=O)Nc1ccc(NC(=O)c2cccs2)cc1	-1	-6	-5	-4	5	214*
CC1CCN(Cc2c(C(=O)N/N=C/c3cccc(C(F)(F)F)c3)nnn2-c2nonc2N)CC1	1	.	4	-7	8	16*
O=C(CSC1=NS(=O)(=O)c2cc(Cl)ccc2N1)c1ccc(Cl)cc1	7	3	-1	1	14	12*
O=C(OCC(=O)C12CC3CC(CC(C3)C1)C2)c1ccccc1O	-2	1	4	10	12	0
CC(=O)Nc1ccc(OCC(=O)NC(C)c2ccc(F)cc2)cc1 (stereo not given)	8	3	2	-1	6	0
O=C(O)c1ccc(C=NNC(=O)C(O)(c2ccccc2)c2ccccc2)cc1	.	2	.	.	.	.
CC(CC(=O)Nc1ccc2c(c1)OCCO2)=NNC(=O)COc1ccc(C)cc1Br	.	3	.	.	.	.
COc1ccc(C(=O)Nc2nc3ccc(OC)cc3s2)cc1	1	-86	.	6	0	32*
COc1ccc(C=NNC(=O)CN(C)C(=O)OCc2ccccc2)cc1OC	.	2	.	.	.	.
Oc1cccc(Nc2ncnc3c2oc2ccccc23)c1	17	-4	-1	-3	7	22*
COc1ccccc1NC(=O)c1cc2c(CO)cnc(C)c2oc1=Nc1ccc(OC)c(OC)c1	12	3	25*	-4	0	1
O=C(COC(=O)c1ccc([N+](=O)[O-])s1)Nc1ccc(Cl)cn1	24	6	20	22	11	-1
CCN(CCCNC(=O)C1CCN(S(=O)(=O)N2CCC3(CC2)OCCO3)CC1)c1ccccc1	7	3	3	0	3	-3
CC(C)(C)[C@H]1COC(=O)[C@@H](Cc2ccc(F)cc2)CC/C=C/C[C@@H](CC(=O)N[C@@H](CO)Cc2ccccc2)C(=O)N1	-3	2	12	-1	27*	2
CC(=NNC(=S)NCCc1ccccc1)c1cccc(Br)c1	.	2	.	.	.	.
CC(=O)Nc1ccc(S(=O)(=O)N2CCC(NC(C)=O)(c3cccc(F)c3)CC2)cc1	3	4	27*	-5	2	-2
Oc1ccc(Nc2nc(-c3ccccc3O)nc3ccccc23)cc1	15	5	.	8	8	36*
CC(C)CNC(=O)c1cccc(NC(=O)c2ccc(NC(=O)c3ccco3)cc2)c1	-5	0	-3	-8	-5	23*
COC(=O)c1c(NC(=O)COC(=O)c2ccc(O)cc2)sc2c1CCCCC2	0	-30	-4	-20	-3	18*
COc1ccc(/C=C2\SC(=NCc3ccccc3)NC2=O)cc1	7	0	21	6	2	17*
Cc1ccc(OCCSCc2nnc(NC(=O)Nc3cccc(Cl)c3)s2)cc1	-3	-2	-5	-16	-9	14*
N#CC(=NNc1ccccc1F)C(=N)N1CCCCC1	.	12	.	.	.	.
Cc1ccc(CSc2nnc(SCC(=O)NN=Cc3ccccc3OCC(=O)O)s2)cc1	.	2	.	.	.	.
Cc1nc2ccccc2c(=O)n1N=Cc1ccc(O)cc1O	.	0	.	.	.	.
C/C(=N\OC(=O)c1ccc(F)cc1)c1ccc(F)c(F)c1	-5	.	3	37*	22	2
O=C(CN(c1ccccc1)S(=O)(=O)c1ccccc1)NN=Cc1ccco1	.	4	.	.	.	.
O=C1C=C(c2ccc3[nH]ccc3c2)C[C@@H](c2ccc(Cl)cc2)C1	9	3	-2	-11	-8	22*
Cc1nn(-c2ccccc2)c(Cl)c1C=NNc1ccc(S(=O)(=O)Nc2ccccc2C(=O)O)cc1[N+](=O)[O-]	.	23*	.	.	.	.
